Experimental data: ChEMBL document CHEMBL4024784, “Structure-Based Design, Synthesis, and In Vivo Antinociceptive Effects of Selective A1 Adenosine Receptor Agonists” (J Med Chem, 2018)
Active and inactive are the calls of the source. The rule behind the calls is not given here.

What was measured:
Adenosine receptor A2a = Adenosine receptor A2a (Homo sapiens, UniProt P29274); test: Displacement of [3H]NECA from recombinant human adenosine A2A receptor expressed in CHO cell membranes after 3 hrs
In short: (§1)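 Competition binding on CHO membranes stably expressing the human subtype (two-step 1,000 x g then 100,000 x g centrifugation, stored -80°C). Radioligands: 1 nM [3H]CCPA (A1), 10 nM [3H]NECA (A2A), 1 nM [3H]HEMADO (A3). Nonspecific binding: 1 mM theophylline (A1) or 100 µM R-PIA (A2A, A3). Ki from competition curves; geometric means with 95% CI, duplicates, n ≥ 3.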

Adenosine receptor A1 [1] = target: T1, Adenosine receptor A1 (Homo sapiens, UniProt P30542); test: Displacement of [3H]CCPA from recombinant human adenosine A1 receptor expressed in CHO cell membranes after 3 hrs; in short: as §1
T1 sequence (P30542 whole entry): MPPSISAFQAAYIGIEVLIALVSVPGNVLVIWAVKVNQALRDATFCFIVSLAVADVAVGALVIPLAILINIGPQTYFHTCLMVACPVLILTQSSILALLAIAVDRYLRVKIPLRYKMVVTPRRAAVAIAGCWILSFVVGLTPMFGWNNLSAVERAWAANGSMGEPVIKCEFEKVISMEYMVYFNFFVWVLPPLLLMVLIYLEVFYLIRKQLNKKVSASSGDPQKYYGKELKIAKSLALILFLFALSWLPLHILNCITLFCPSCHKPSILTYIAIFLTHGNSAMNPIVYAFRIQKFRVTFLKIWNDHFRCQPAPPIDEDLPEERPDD

Adenosine receptor A2b = target: T2, Adenosine receptor A2b (Homo sapiens, UniProt P29275); test: Agonist activity at recombinant human adenosine A2B receptor expressed in CHO cell membranes assessed as stimulation of adenylyl cyclase activity in presence of […]; format: functional, cell-based
T2 sequence (P29275 whole entry): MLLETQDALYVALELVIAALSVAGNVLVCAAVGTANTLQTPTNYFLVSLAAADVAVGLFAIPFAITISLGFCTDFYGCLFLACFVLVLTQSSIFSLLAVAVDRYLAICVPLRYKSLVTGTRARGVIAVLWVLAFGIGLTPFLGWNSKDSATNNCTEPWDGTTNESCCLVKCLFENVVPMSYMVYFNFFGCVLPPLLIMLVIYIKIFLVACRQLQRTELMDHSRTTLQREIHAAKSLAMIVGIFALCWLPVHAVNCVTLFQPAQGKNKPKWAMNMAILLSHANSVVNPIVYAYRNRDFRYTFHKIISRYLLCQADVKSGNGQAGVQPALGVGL
In short: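 A2B potency from stimulation of adenylyl cyclase in crude CHO membranes (single high-speed centrifugation, resuspended in 50 mM Tris/HCl pH 7.4, used immediately); EC50 derived. Where only partial agonism was seen, efficacy was compared to 100 µM NECA as full agonist. Geometric means, 95% CI, duplicates, n ≥ 3.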

Adenosine receptor A3 [2] = target: T3, Adenosine receptor A3 (Homo sapiens, UniProt P0DMS8); test: Displacement of [3H]HEMADO from recombinant human adenosine A3 receptor expressed in CHO cell membranes after 3 hrs; in short: as §1
T3 sequence (P0DMS8 whole entry): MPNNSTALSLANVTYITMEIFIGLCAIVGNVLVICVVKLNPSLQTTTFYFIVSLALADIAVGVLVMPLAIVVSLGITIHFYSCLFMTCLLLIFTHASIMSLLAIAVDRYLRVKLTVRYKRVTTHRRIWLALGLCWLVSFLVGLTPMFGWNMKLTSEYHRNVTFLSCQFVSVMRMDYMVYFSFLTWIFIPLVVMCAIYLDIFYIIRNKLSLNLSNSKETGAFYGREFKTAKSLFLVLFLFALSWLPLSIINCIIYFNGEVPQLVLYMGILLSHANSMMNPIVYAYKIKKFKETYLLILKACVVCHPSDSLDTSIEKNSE

Homo sapiens = organism: Homo sapiens; test: Selectivity ratio of Ki for recombinant human adenosine A2A receptor to Ki for recombinant human adenosine A1 receptor
In short: (§2)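 Ratios computed from Ki values obtained by competition binding in human receptor-transfected CHO membranes: [3H]CCPA 1 nM (A1), [3H]NECA 10 nM (A2A), [3H]HEMADO 1 nM (A3).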

[3] = target: Adenosine receptors; A1 & A3 (Homo sapiens) (UniProt P30542+P0DMS8); test: Selectivity ratio of Ki for recombinant human adenosine A3 receptor to Ki for recombinant human adenosine A1 receptor; in short: as §2
Mus musculus [4] = test: Antinociceptive activity in ip dosed C57BL/6 mouse assessed as reduction in prolonged phase of tonic pain administered 10 mins prior to formalin challenge measured after 60 mins; format: functional, organism-based
In short: (§3)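 Adult male C57BL/6 mice (25-30 g), acclimatized 30 min in test chamber. Compound or vehicle (10% DMSO in 0.9% NaCl) given i.p. 10 min before 30 µL 1.25% formalin s.c. into dorsal hind paw; DPCPX 1 mg/kg i.p. where co-given. Blinded observers recorded paw lifting/licking time every 5 min for 60 min; early phase 0-7 min, late phase 15-60 min. 8-10 mice/group, mean ± SEM.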

Mus musculus [5] = test: Antinociceptive activity in C57BL/6 mouse assessed as reduction in prolonged phase of tonic pain at 2 mg/kg, ip administered 10 mins prior to formalin challenge measured after 60 mins in presence of A1AR antagonist DPCPX; format: functional, organism-based; in short: as §3
Adenosine receptor A1 [6] = target: T1, Adenosine receptor A1; test: Agonist activity at recombinant human adenosine A1 receptor expressed in CHO cell membranes assessed as inhibition of forskolin-stimulated adenylyl cyclase activity in presence of […]
[7] = target: T4, Adenosine receptor A1 (Homo sapiens) (UniProt P30542); test: Agonist activity at recombinant human adenosine A1 receptor expressed in CHO cell membranes assessed as inhibition of forskolin-stimulated adenylyl cyclase activity in presence of […] relative to CCPA
T4 sequence (whole entry): T1 sequence (P30542 whole entry)

Adenosine receptor A3 [8] = target: T3, Adenosine receptor A3; test: Antagonist activity at recombinant human adenosine A3 receptor expressed in CHO cell membranes assessed as inhibition of forskolin-stimulated adenylyl cyclase in presence of […]; format: functional, cell-based
In short: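 hA3-CHO membranes (one high-speed spin, 50 mM Tris/HCl pH 7.4, used fresh) tested for reversal of NECA-induced inhibition of forskolin-stimulated adenylyl cyclase. NECA served as reference agonist. Points in duplicate, at least 3 independent experiments.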

Mus musculus [9] = test: Antinociceptive activity in C57BL/6 mouse assessed as reduction in early phase of tonic pain at 2 mg/kg, ip administered 10 mins prior to formalin challenge measured after 7 mins; format: functional, organism-based; in short: as §3
Mus musculus [10] = test: Antinociceptive activity in C57BL/6 mouse assessed as reduction in prolonged phase of tonic pain at 4 mg/kg, ip administered 10 mins prior to formalin challenge measured after 60 mins; format: functional, organism-based; in short: as §3
Mus musculus [11] = test: Antinociceptive activity in C57BL/6 mouse assessed as reduction in early phase of tonic pain at 4 mg/kg, ip administered 10 mins prior to formalin challenge measured after 7 mins; format: functional, organism-based; in short: as §3
Mus musculus [12] = test: Antinociceptive activity in C57BL/6 mouse assessed as reduction in prolonged phase of tonic pain at 4 mg/kg, ip administered 10 mins prior to formalin challenge measured after 60 mins in presence of A1AR antagonist DPCPX; format: functional, organism-based; in short: as §3
Mus musculus [13] = test: Antinociceptive activity in C57BL/6 mouse assessed as reduction in early phase of tonic pain at 4 mg/kg, ip administered 10 mins prior to formalin challenge measured after 7 mins in presence of A1AR antagonist DPCPX; format: functional, organism-based; in short: as §3

Chain of Adenosine receptor A2a (P29274 whole entry): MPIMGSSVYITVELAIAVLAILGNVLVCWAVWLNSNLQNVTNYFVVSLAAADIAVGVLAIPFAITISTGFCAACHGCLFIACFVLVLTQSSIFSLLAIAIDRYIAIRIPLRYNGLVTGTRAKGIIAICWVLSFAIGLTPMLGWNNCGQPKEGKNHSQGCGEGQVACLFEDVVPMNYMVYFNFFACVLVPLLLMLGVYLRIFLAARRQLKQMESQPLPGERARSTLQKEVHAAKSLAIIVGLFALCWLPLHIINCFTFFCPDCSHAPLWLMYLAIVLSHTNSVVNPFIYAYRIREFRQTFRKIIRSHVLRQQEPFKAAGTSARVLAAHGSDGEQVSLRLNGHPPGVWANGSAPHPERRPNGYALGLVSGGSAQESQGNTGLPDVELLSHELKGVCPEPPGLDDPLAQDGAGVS

Row | Compound | Ki (Adenosine receptor A2a) [µM] | Ki (Adenosine receptor A1 [1]) [µM] | EC50 (Adenosine receptor A2b) [µM] | Ki (Adenosine receptor A3 [2]) [µM] | Ratio Ki (Homo sapiens) | Ratio Ki [3] | Activity (Mus musculus [4]) | Activity (Mus musculus [5]) | EC50 (Adenosine receptor A1 [6]) [µM] | Efficacy [7] [%] | IC50 (Adenosine receptor A3 [8]) [µM] | Activity (Mus musculus [9]) | Activity (Mus musculus [10]) | Activity (Mus musculus [11]) | Activity (Mus musculus [12]) | Activity (Mus musculus [13])
1 | O[C@@H]1[C@H](O)[C@@H](CCl)O[C@H]1n1cnc2c(N[C@@H]3CCOC3)nc(Cl)nc21 | 8.68 | 0.0035 | 20 | 1.1 | 2480 | 314 | Dose-dependent effect | inactive | 0.0542 | > 90 |  |  |  |  |  | 
2 | Cc1cc(C)n(C[C@H]2O[C@@H](n3cnc4c(NC5CC6CCC5C6)nc(Cl)nc43)[C@H](O)[C@@H]2O)n1 (mixture of isomers) | 9.43 | 0.00435 | > 30 | 1.45 | 2170 | 333 | Dose-dependent effect |  | 0.134 | > 90 |  |  |  |  |  | 
3 | Cc1cc(C)n(C[C@H]2O[C@@H](n3cnc4c(N[C@@H]5CCOC5)nc(Cl)nc43)[C@H](O)[C@@H]2O)n1 | 11.9 | 0.438 | > 60 | 0.996 | 27 | 2.3 |  |  |  |  |  |  |  |  |  | 
4 | Cc1cc(C)n(C[C@H]2O[C@@H](n3cnc4c(N[C@@H]5CCOC5)ncnc43)[C@H](O)[C@@H]2O)n1 | 28.6 | 0.491 | > 60 | 5.28 | 58 | 11 |  |  |  |  |  |  |  |  |  | 
5 | Cc1cc(C)n(C[C@H]2O[C@@H](n3cnc4c(Nc5ccc(Cl)cc5F)nc(Cl)nc43)[C@H](O)[C@@H]2O)n1 | > 100 | 0.139 | > 60 | 0.139 | > 719 | 1 |  |  | 5.57 | > 90 | 0.701 |  |  |  |  | 
6 | O[C@@H]1[C@H](O)[C@@H](CCl)O[C@H]1n1cnc2c(Nc3ccc(Cl)cc3F)nc(Cl)nc21 | 1.96 | 0.0112 | > 60 | 0.232 | 175 | 21 |  |  |  |  |  |  |  |  |  | 
7 | Cc1cc(C)n(C[C@H]2O[C@@H](n3cnc4c(NC5CC6CCC5C6)ncnc43)[C@H](O)[C@@H]2O)n1 (mixture of isomers) | 19.6 | 0.0256 | > 30 | 5.45 | 765 | 213 |  |  |  |  |  |  |  |  |  | 
8 | O[C@@H]1[C@H](O)[C@@H](CCl)O[C@H]1n1cnc2c(Nc3ccc(Cl)cc3F)ncnc21 | 1.36 | 0.00187 | 3.74 | 0.136 | 727 | 73 |  |  | 0.056 | > 90 | 4.14 |  |  |  |  | 
9 | Cc1cc(C)n(C[C@H]2O[C@@H](n3cnc4c(NC5CCCC5)nc(Cl)nc43)[C@H](O)[C@@H]2O)n1 | 10.2 | 0.0186 | > 30 | 0.343 | 548 | 18 |  |  | 0.541 | > 90 | 1.91 |  |  |  |  | 
10 | Cc1cc(C)n(C[C@H]2O[C@@H](n3cnc4c(NC5CCCC5)ncnc43)[C@H](O)[C@@H]2O)n1 | 14.5 | 0.115 | > 60 | 5.64 | 126 | 49 |  |  |  |  |  |  |  |  |  | 
11 | O[C@@H]1[C@H](O)[C@@H](CCl)O[C@H]1n1cnc2c(N[C@@H]3CCOC3)ncnc21 | 10.4 | 0.00189 | 12.8 | 1.2 | 5500 | 635 |  |  | 0.14 | > 90 |  | Active | Active | Active | inactive | inactive
12 | Cc1cc(C)n(C[C@H]2O[C@@H](n3cnc4c(Nc5ccc(Cl)cc5F)ncnc43)[C@H](O)[C@@H]2O)n1 | 6.83 | 0.158 | > 60 | 2.73 | 43 | 17 |  |  |  |  |  |  |  |  |  | 
